Assay [1] is described as follows: Inhibition of glucose-induced insulin secretion in Wistar rat pancreatic beta islets assessed as residual insulin secretion at 10 uM relative to control. The class given is functional.
The test system of assay [2] is Aorta. The assay can be described thus: Myorelaxant activity in potassium depolarized Wistar rat aorta rings assessed as relaxation of KCl-induced contraction. It is filed as functional, tissue-based. In outline:
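Thoracic aorta rings (3–4 mm) from adult fed Wistar rats were equilibrated for 60 min, then contracted with 30 mM KCl. Drug was added cumulatively up to maximal relaxation or 300 µM, and isometric tension was recorded. Relaxation was expressed as % of the KCl contraction. EC50 (50% inhibition of the KCl plateau) was derived from dose–response curves. Values are mean ± SEM (n).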

The subject of assay [3] is Aorta. The assay can be described thus: Ratio of IC50 for glucose-induced insulin secretion in Wistar rat pancreatic beta islets to EC50 for myorelaxant activity in Wistar rat aorta rings. The class given is functional. In outline:
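Selectivity ratio: the estimated IC50 for inhibition of 16.7 mM glucose-induced insulin release from incubated islets, divided by the EC50 for relaxing 30 mM KCl-contracted rat aortic rings.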

A short description of assay [4]: Activation of KATP channel assessed as reduction of glucose-induced rise in cytosolic calcium concentration in Wistar rat pancreatic beta islets at 10 uM by calcium fluorimetry. The essentials: (§1)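 Dispersed rat islet cells were cultured for 72 h on coverslips, then loaded with fura-2 AM (2 µmol/L) for 1 h. Cells were perifused in bicarbonate salt medium with 2.8 mM glucose, gassed with O2/CO2. The rise in [Ca2+]i was evoked by 20 mM glucose or by 50 mM KCl, with NaCl lowered to keep osmolarity constant. Drug was 10 µM. Dual-excitation (340/380 nm, emission 510 nm) ratio F340/F380 was recorded in single cells, on different cell populations.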

The nature of assay [5]: Activation of KATP channel assessed as increase in rate of [86Rb] fractional outflow in perfused Wistar rat pancreatic beta islets at 10 uM. In outline:
(§2)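 Islets from adult fed Wistar rats, in groups of 100, were loaded for 60 min at 37 °C in medium with 16.7 mM glucose plus either 86Rb (0.15–0.25 mmol/L) or 45Ca (0.02–0.04 mmol/L). They were washed three times and then perifused at 1.0 mL/min. Effluent was collected each minute from min 31 to 90. Outflow was expressed as fractional outflow rate (% of instantaneous islet content per min). Insulin in the effluent was measured by radioimmunoassay against a rat insulin standard.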

Assay [6] is described as follows: Inhibition of glucose-induced insulin secretion in Wistar rat pancreatic beta islets assessed as residual insulin secretion at 1 uM relative to control. The class given is functional.
The nature of assay [7]: Activation of KATP channel assessed as reduction of KCl-induced rise in calcium concentration in Wistar rat pancreatic beta islets at 10 uM by calcium fluorimetry. In outline: as §1
Assay [8] can be described thus: Activation of KATP channel assessed as increase in rate of [86Rb] fractional outflow in perfused Wistar rat pancreatic beta islets in presence of glibenclamide at 10 uM. The essentials:
as §2

Assay [9] can be described thus: Inhibition of glucose-induced insulin secretion in Wistar rat pancreatic beta islets assessed as residual insulin secretion relative to control. The class given is functional. The essentials:
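Groups of 10 islets from adult fed Wistar rats were preincubated for 30 min at 37 °C in bicarbonate salt medium with 2.8 mM glucose and 0.5% albumin, gassed with O2/CO2. They were then incubated for 90 min in the same medium with 16.7 mM glucose plus drug. Insulin was measured by radioimmunoassay and expressed as % of drug-free 16.7 mM glucose control. Values are mean ± SEM (n).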

A short description of assay [10]: Activation of KATP channel assessed as increase in rate of [45Ca] fractional outflow in perfused Wistar rat pancreatic beta islets at 10 uM. In outline: as §2
Assay [11] in a line: Activation of KATP channel assessed as insulin release in perfused Wistar rat pancreatic beta islets at 10 uM. In outline:
as §2

Assay [12] can be described thus: Activation of KATP channel assessed as increase in rate of [45Ca] fractional outflow in perfused Wistar rat pancreatic beta islets at 10 uM in absence of extracellular calcium. In outline:
as §2

Each structure is given as a SMILES string. The source made the active and inactive calls. The rule behind the calls is not given here. Bounds are passed on as bounds.

By EC50 is commonly meant the concentration giving half of the maximal effect. The IC50 is the midpoint of a concentration-inhibition curve.

In the case of `COc1ccccc1NC(=S)NC1CC(C)(C)Oc2ccc(F)cc21` (centres undefined), in assay [1], the Activity came to 82.9%. Further, the EC50 in assay [2] was greater than 10 µM.

Turning to `COc1cccc(NC(=S)NC2CC(C)(C)Oc3ccc(Cl)cc32)c1` (centres undefined), the Activity in assay [1] is given as 34.3%. In addition, the concentration giving a half-maximal response (EC50) in assay [2] amounted to 2.9 µM.

Regarding `Cc1ccc(NC(=S)NC2CC(C)(C)Oc3ccc(Cl)cc32)cc1` (centres undefined), the Activity in [1] is 32.8%. Also, the EC50 in [2] was greater than 30 µM.

Turning to `CC1(C)CC(NC(=S)Nc2ccc(Cl)cc2)c2cc(Br)ccc2O1` (centres undefined), the “Ratio IC50/EC50” value in [3] is on record as less than 0.22. For the same compound, the result in assay [4] and in assay [5] was Active. Also, the Activity was found to be 75.7% in assay [6] and 12.2% in assay [1]. Further, the outcome in assay [7] and in assay [8] was inactive. For the same compound, the EC50 in assay [2] was greater than 10 µM. For the same compound, the IC50 in assay [9] came out at 2.26 µM.

On to `CC1(C)CC(NC(=S)Nc2ccccc2Cl)c2cc(F)ccc2O1` (centres undefined), for which the Activity in [1] stood at 81.3%. In addition, in [2], the EC50 stood at 24.4 µM.

Regarding `CC1(C)CC(NC(=S)Nc2ccc(Cl)cc2)c2cc(F)ccc2O1` (centres undefined), the result in assay [10], in [4], in assay [5] and in [11] was Active. Besides, the “Ratio IC50/EC50” value in assay [3] is reported as less than 0.23. The figures for the Activity in assay [6] and in assay [1] were 77.5% and 10.5%, respectively. Further, the outcome in assay [7], in assay [8] and in [12] was inactive. For the same compound, the half-maximal effective concentration (EC50) in assay [2] was greater than 10 µM. Moreover, in assay [9], the half-inhibitory concentration (IC50) is 2.3 µM.

As for `CC1(C)CC(NC(=S)Nc2ccccc2)c2cc(Br)ccc2O1` (centres undefined), the Activity in assay [1] was determined as 32.8%. Also, in [2], the EC50 worked out at 51.5 µM.

Take `CC1=Nc2ccc(Cl)cc2S(=O)(=O)N1` [DIAZOXIDE]: the “Ratio IC50/EC50” value in assay [3] is reported as 1.01. For the same compound, the Activity in [6] was 87.5%; in assay [1] it was 73.9%.

Regarding `Cc1cccc(NC(=S)NC2CC(C)(C)Oc3ccc(F)cc32)c1` (centres undefined), the Activity in assay [1] is 53.1%. In addition, in [2], the EC50 worked out at 7.3 µM.

For the compound `CC(N/C(=N\C#N)Nc1ccncc1)C(C)(C)C` (racemic) [PINACIDIL ANHYDROUS], in assay [2], the EC50 was determined as 0.35 µM. Also, the concentration for half-maximal inhibition (IC50) in assay [9] was greater than 100 µM.

As for `Cc1ccccc1NC(=S)NC1CC(C)(C)Oc2ccc(F)cc21` (centres undefined), the Activity in [1] is listed as 69.8%. Also, the EC50 in [2] stood at 11.1 µM.

Consider `Cc1ccc(NC(=S)NC2CC(C)(C)Oc3ccc(Br)cc32)cc1` (centres undefined), for which the Activity in assay [1] is recorded as 52.2%. The EC50 in assay [2] is greater than 30 µM.

`CC1(C)CC(NC(=S)Nc2cccc(Cl)c2)c2cc(F)ccc2O1` (centres undefined): the “Ratio IC50/EC50” value in assay [3] is less than 0.32. The figures for the Activity in assay [6] and in assay [1] were 90.2% and 18%, respectively. Also, in assay [2], the concentration giving a half-maximal response (EC50) is greater than 10 µM. In addition, the IC50 in assay [9] was 3.25 µM.

Consider `CC1(C)CC(NC(=S)Nc2ccccc2)c2cc(Cl)ccc2O1` (centres undefined), for which, in assay [1], the Activity is listed as 46.6%. Also, the half-maximal effective concentration (EC50) in assay [2] turned out to be 11.1 µM.

Turning to `Cc1cccc(NC(=S)NC2CC(C)(C)Oc3ccc(Br)cc32)c1` (centres undefined), in assay [1], the Activity was 37.2%. Also, in [2], the EC50 was greater than 30 µM.

`Cc1ccccc1NC(=S)NC1CC(C)(C)Oc2ccc(Br)cc21` (centres undefined): the Activity in assay [1] amounted to 57%. For the same compound, the EC50 in assay [2] was greater than 30 µM.

As for `COc1ccccc1NC(=S)NC1CC(C)(C)Oc2ccc(Cl)cc21` (centres undefined), the Activity in [1] is given as 76.8%. The concentration for a half-maximal effect (EC50) in assay [2] is 5.5 µM.

Regarding `COc1ccccc1NC(=S)NC1CC(C)(C)Oc2ccc(Br)cc21` (centres undefined), the Activity in assay [1] came out at 65.1%. For the same compound, the EC50 in assay [2] is greater than 10 µM.

Turning to `CC1(C)CC(NC(=S)Nc2cccc(Cl)c2)c2cc(Br)ccc2O1` (centres undefined), the “Ratio IC50/EC50” value in [3] is less than 0.25. Also, the Activity in assay [6] is 74.6%; in assay [1] it was 23%. In [2], the EC50 is greater than 10 µM. Besides, in [9], the half-inhibitory concentration (IC50) is 2.59 µM.

As for `CC1(C)CC(NC(=S)Nc2ccccc2Cl)c2cc(Br)ccc2O1` (centres undefined), in assay [1], the Activity amounted to 57.5%. Besides, the half-maximal effective concentration (EC50) in [2] was found to be 6.5 µM.

For `CC(C)NC1=NS(=O)(=O)c2cc(Cl)ccc2N1`, the “Ratio IC50/EC50” value in assay [3] amounted to 0.02. Moreover, the Activity came to 36.2% in assay [6] and 4.9% in [1]. Also, the EC50 in [2] worked out at 36.3 µM. The IC50 in assay [9] is 0.73 µM.

As for `Cc1ccc(NC(=S)NC2CC(C)(C)Oc3ccc(F)cc32)cc1` (centres undefined), the Activity in [1] was 60.2%. For the same compound, the 50% effective concentration (EC50) in assay [2] is greater than 30 µM.

For `COc1cccc(NC(=S)NC2CC(C)(C)Oc3ccc(Br)cc32)c1` (centres undefined), the Activity in assay [1] is 36.6%. Besides, in assay [2], the EC50 was greater than 10 µM.

`COc1ccc(NC(=S)NC2CC(C)(C)Oc3ccc(Br)cc32)cc1` (centres undefined): the Activity in assay [1] was found to be 53.1%. In assay [2], the EC50 was greater than 10 µM.

For `CC1(C)CC(NC(=S)Nc2ccccc2)c2cc(F)ccc2O1` (centres undefined), the Activity in assay [1] came out at 63.2%. For the same compound, in assay [2], the EC50 amounted to 7.6 µM.

On to `Cc1cccc(NC(=S)NC2CC(C)(C)Oc3ccc(Cl)cc32)c1` (centres undefined), for which the Activity in assay [1] amounted to 43%. In addition, in assay [2], the EC50 stood at 137 µM.

In the case of `Cc1ccccc1NC(=S)NC1CC(C)(C)Oc2ccc(Cl)cc21` (centres undefined), the Activity in [1] came to 69%. In assay [2], the 50% effective concentration (EC50) is greater than 30 µM.

Take `CC1(C)CC(NC(=S)Nc2ccccc2Cl)c2cc(Cl)ccc2O1` (centres undefined): in [1], the Activity worked out at 68.2%. Further, in [2], the EC50 is 3.2 µM.

For `COc1ccc(NC(=S)NC2CC(C)(C)Oc3ccc(F)cc32)cc1` (centres undefined), in [1], the Activity is on record as 73.8%. Further, the concentration giving a half-maximal response (EC50) in assay [2] was 21.6 µM.

As for `COc1cccc(NC(=S)NC2CC(C)(C)Oc3ccc(F)cc32)c1` (centres undefined), the Activity in assay [1] amounted to 52%. Moreover, the EC50 in assay [2] came to 6.2 µM.

Take `CC1(C)CC(NC(=S)Nc2ccc(Cl)cc2)c2cc(Cl)ccc2O1` (centres undefined): in assay [3], the “Ratio IC50/EC50” value was less than 0.27. Besides, the Activity in assay [6] amounted to 87.9%; in assay [1], 8.9%. For the same compound, in assay [2], the EC50 is greater than 10 µM. In addition, in [9], the half-inhibitory concentration (IC50) was 2.75 µM.

Regarding `CC1(C)CC(NC(=S)Nc2cccc(Cl)c2)c2cc(Cl)ccc2O1` (centres undefined), in assay [3], the “Ratio IC50/EC50” value is recorded as less than 0.31. Also, the Activity in assay [6] amounted to 89.5%; in assay [1], 16.2%. The half-maximal effective concentration (EC50) in assay [2] was greater than 10 µM. Moreover, in [9], the half-maximal inhibitory concentration (IC50) was 3.12 µM.

For the compound `COc1ccc(NC(=S)NC2CC(C)(C)Oc3ccc(Cl)cc32)cc1` (centres undefined), the Activity in [1] is recorded as 50.4%. Moreover, the EC50 in [2] was 12.7 µM.

Regarding `CC1(C)Oc2ccc(C#N)cc2C(N2CCCC2=O)C1O` (racemic) [CROMAKALIM], the “Ratio IC50/EC50” value in assay [3] was greater than 770. In addition, the Activity in assay [6] is 95.3%; in assay [1], 94.4%. In addition, in assay [2], the EC50 turned out to be 0.13 µM. In assay [9], the IC50 was greater than 100 µM.

The values are drawn from ChEMBL document CHEMBL1150250, “New R/S-3,4-dihydro-2,2-dimethyl-6-halo-4-(phenylaminothiocarbonylamino)-2H-1-benzopyrans structurally related to (+/-)-cromakalim as tissue-selective pancreatic beta-cell K(ATP) channel openers” (Bioorg Med Chem, 2008).
